# Bioassay records from PubChem BioAssay.
# CSC inhib – cancer stem cell inhibition; cancer stem cell-like cells viability, luminescence; inhibition, % at 7.5 µM; 1.1% of 300,000 active; in the data active = inhibition above about 75%; inconclusive = no clear call, values can overlap the other calls; tested in HMLE shEcad cells
# SKKanGAS inh – inhibitors of SKKanGAS S. pyogenes growth in kanamycin (SK-promoter or general growth effect); BacTiter-Glo, 6 h; inhibition, % at 7.5 µM; 1.3% of 300,000 active; AID 1662;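 active = mean replicate score, as percent of positive control median, at least 50; inconclusive = mean below 50 but one replicate at or above 50; inactive = mean and every replicate below 50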;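 also: strain carries kanamycin resistance gene driven by streptokinase promoter and grows in 40 µg/ml kanamycin; loss of luminescence reflects streptokinase promoter inhibition or plain growth inhibition; 0% = median of DMSO wells and 100% = positive control at its reference dose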
# PfHsp90 set2 – reduces growth (ATP signal) of yeast expressing P. falciparum Hsp90 | 0.32% of 310,000 active | S. cerevisiae expressing PfHsp90, BacTiter-Glo ATP, 48 h; yeast lacking PDR1 and PDR3 efflux regulators | AID 504621 | inhibition, % at 9.4 µM;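 active = every replicate shows inhibition above about 80%, whatever the replicate mean, limit read from the data; inconclusive = mean inhibition reaches the set limit but some replicate falls short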;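 also: 0% = DMSO neutral controls and 100% = 20 µM radicicol positive controls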
# Rtt109 Vps75 – C. albicans Rtt109 histone acetyltransferase inhibition. purified Rtt109/Vps75, ThioGlo CoA-SH fluorescence, 4 h. inhibition, % at 34.9 µM. 0.16% of 330,000 active;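 active = inhibition of at least 50% in every replicate; inconclusive = best replicate reaches 50% inhibition but some replicates fall short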
# Target sequence (Q5AAJ8 whole entry, looked up): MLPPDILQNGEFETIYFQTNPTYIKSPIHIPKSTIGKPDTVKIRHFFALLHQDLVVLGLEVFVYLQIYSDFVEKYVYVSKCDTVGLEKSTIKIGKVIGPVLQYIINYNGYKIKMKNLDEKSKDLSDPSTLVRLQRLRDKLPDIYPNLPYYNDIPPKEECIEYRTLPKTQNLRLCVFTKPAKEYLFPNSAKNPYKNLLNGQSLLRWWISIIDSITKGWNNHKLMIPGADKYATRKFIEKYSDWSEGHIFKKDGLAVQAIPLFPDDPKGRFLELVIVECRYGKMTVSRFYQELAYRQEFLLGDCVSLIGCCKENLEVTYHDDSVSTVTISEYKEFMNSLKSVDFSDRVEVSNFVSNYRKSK
# PglD inh – inhibitors of Campylobacter jejuni PglD acetyltransferase; purified PglD enzyme, DTNB colorimetric CoA detection; inhibition, % at 12.5 µM; 0.098% of 360,000 active; AID 602405; in the data active = inhibition above about 16%, passing the limit was not always enough; inconclusive = no clear call, values can overlap the other calls
# FN deposit inh – fibronectin deposition inhibition | AH1F fibroblasts, Alexa488-fibronectin deposition fluorescence, overnight | inhibition, % at 12.6 µM | 0.086% of 350,000 active;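 active = mean inhibition across replicates of 30% or more, regardless of how many single replicates reach that level; inconclusive = mean under 30% yet at least half of replicates reach 30%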;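 also: positive control wells lacked labelled fibronectin entirely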
#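 Material: AH1F fibroblasts assembling fluorescent fibronectin matrix; amount: 10000 AH1F cells/well; medium: DMEM, 2% serum; reagent: Alexa488-fibronectin, 24 nM final in well; dosing: single compound dose, delivered by pin transfer; incubation: 1 h adhesion, overnight exposure; detection: fluorescence after three HBSS washes, excitation 485 nm, emission 525 nm; measure: fibronectin deposition inhibition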
# * marks the source's active call; other numbers are inactive results; ? = inconclusive; nt = not tested or not shown. Shown are actives, neighbours in structure and some others; about 1.7% of the full set was active somewhere.
SMILES,CSC inhib,SKKanGAS inh,PfHsp90 set2,Rtt109 Vps75,PglD inh,FN deposit inh
C[C@H](CO)N1C[C@H](C)[C@@H](CN(C)C(=O)Nc2ccc3c(c2)OCO3)OCCCC[C@H](C)Oc2ccc(NS(=O)(=O)c3ccc(F)cc3)cc2C1=O,nt,nt,nt,nt,-3.8,-8.4
COc1ccc2c3c(n(C)c2c1)[C@@H](CO)N(CC1CC1)CC31CCN(S(=O)(=O)c2cccs2)CC1,nt,nt,nt,nt,nt,11.8
COc1ccc(CN(C)C[C@H]2Oc3c(NS(C)(=O)=O)cccc3C(=O)N([C@H](C)CO)C[C@@H]2C)cc1,nt,nt,nt,nt,-5.5,nt
Cc1cc2n(n1)C(c1cn(-c3ccccc3)nc1C)Nc1ccccc1-2 (stereo not drawn),1.9,-7.4,nt,4.7,1.9,-7.4
CC(/C=C/c1ccc2c(c1)OCO2)=N/NC(=O)c1ccncc1,nt,-5.0,-10.9,-2.0,-1.0,12.1
CC1=C(C#N)c2nc(N)c(C#N)c(C)c2/C1=C\c1ccc(C)cc1,31.0,70.6*,nt,nt,nt,nt
COc1ccc(CN(C)C[C@@H]2OCCCC[C@@H](C)Oc3ccc(NC(=O)c4ccncc4)cc3C(=O)N([C@@H](C)CO)C[C@H]2C)cc1,nt,nt,nt,nt,-3.9,-7.4
COc1cccc(O)c1CN1CCC(C(=O)Nc2ccc(-c3cccc(C)c3)cc2)CC1,101.1*,32.1,19.7,-0.9,8.2,-1.4
O=[N+]([O-])c1ccc(N/N=C/c2c[nH]c3ccccc23)cc1,96.1*,8.5,61.0,-13.2,1.3,0.7
O=C1CCC(/C=C/c2ccccc2)=NN1Cc1ccc(Cl)c(Cl)c1,-10.9,53.0*,-31.6,0.9,nt,nt
CC(C)NC(=O)Nc1ccc2c(c1)C(=O)N([C@@H](C)CO)C[C@H](C)[C@H](CN(C)C)OCCCC[C@H](C)O2,nt,nt,nt,nt,2.0,5.1
C[C@H](CO)N1C[C@H](C)[C@H](CN(C)Cc2ccc(Oc3ccccc3)cc2)Oc2ccc(NC(=O)Nc3ccc(C(F)(F)F)cc3)cc2C1=O,nt,nt,nt,nt,0.6,nt
CC(=O)OCC1=C(C(=O)O)N2C(=O)C(NC(=O)CCn3nc(C)c(Cl)c3C)C2SC1 (stereo not drawn),-12.6,94.7*,-8.6,-9.2,nt,32.9*
COc1ccc(NC(=O)c2ccc(COc3ccccc3Br)o2)c(OC)c1,91.9*,1.0,nt,nt,-1.1,10.7
C(=N\Nc1nc2ccccc2[nH]1)/c1c[nH]c2ccccc12,-4.0,64.4*,17.1,0.5,nt,nt
C/C=C/c1ccc2c(c1)O[C@@H](CN(C)C(=O)c1ccccc1F)[C@@H](C)CN([C@@H](C)CO)S2(=O)=O,nt,nt,nt,nt,-1.9,-9.8
Cn1nc(-c2ccccn2)nc2c(=O)n(C)c(=O)nc1-2,120.2*,52.2*,-13.6,6.3,5.7,12.8
CNC[C@@H]1Oc2c(NC(=O)c3cc(C)nn3C)cccc2C(=O)N([C@H](C)CO)C[C@H]1C,nt,nt,nt,nt,-2.2,nt
CCC1CCCCN1S(=O)(=O)c1ccc(C(=O)Nc2nnc(C3=COCCO3)o2)cc1 (stereo not drawn),20.6,78.8*,-5.6,9.7,2.4,4.5
C=CCNC(=S)N/N=C(\C)c1ccccn1,113.6*,81.1*,19.0,3.1,4.3,nt
Cc1noc(C)c1C(=O)N(C)C[C@H]1OCc2ccccc2-c2c(n(C)c3ccccc23)C(=O)N([C@H](C)CO)C[C@H]1C,nt,nt,nt,nt,-1.3,8.3
O=[N+]([O-])/C=C/c1cn(Cc2ccc(F)cc2)c2ccccc12,137.0*,3.7,nt,6.1,nt,-6.6
Cc1cc(/C=N/n2cnnc2)c(C)n1-c1ccc(OCc2ccc(Cl)cc2)cc1,45.7,62.0*,-11.4,-5.8,nt,nt
COc1ccc([N+](=O)[O-])cc1N(CC(=O)NCCSc1ccc(C)cc1)S(C)(=O)=O,16.0,9.9,1.1,-10.7,nt,3.3
CC(C)(C)OC(=O)NCCCC[C@H](NC(=O)c1[nH]cnc1C(=O)Nc1ccc(Cl)cc1)C(=O)OC(C)(C)C,6.7,56.6*,-14.2,3.5,-0.2,nt
SMILES,CSC inhib,SKKanGAS inh,PfHsp90 set2,Rtt109 Vps75,PglD inh,FN deposit inh
CC(C)CCNC(=O)C1CCCN(S(=O)(=O)c2ccc3c(c2)CC(C)N3C(=O)C2CC2)C1 (stereo not drawn),6.4,-14.7,-2.7,23.1,3.8,0.6
Cc1ccc(S(=O)(=O)Nc2ccc3c(c2)CC(=O)N([C@@H](C)CO)C[C@@H](C)[C@H](CN(C)S(=O)(=O)c2cn(C)cn2)O3)cc1,nt,nt,nt,nt,-0.1,nt
Cc1cc2c(cc1C)C(c1ccccc1OC(C)C)CC(=O)N2 (stereo not drawn),95.9*,6.0,-11.1,2.0,0.2,2.2
Clc1cccc(Cl)c1CSc1nnc(/C=C/c2ccccc2)o1,19.4,53.7*,-6.0,-1.8,10.2,nt
O=C(Nc1ccc2c(c1)[C@@H]1C[C@H](CC(=O)N3CCOCC3)O[C@H](CO)[C@@H]1O2)NC1CCCCC1,nt,nt,nt,nt,-0.1,1.7
COc1ccc(CCNc2cc(C)nc3c(-c4ccc(Cl)cc4)cnn23)cc1OC,91.6*,27.1,-16.3,-6.2,-3.9,18.8
CCOC(=O)CSc1nc2sc(C)c(C)c2c(=O)[nH]1,nt,3.5,-42.6,0.0,3.9,nt
CC=Cc1ccc2n(c1=O)C[C@@H]1[C@@H](CO)[C@H](C(=O)Nc3nccs3)N(Cc3cc(F)ccc3F)[C@H]21 (mixture of isomers),nt,nt,nt,nt,-1.4,-1.4
c1ccc2c(-c3ccc(OCCN4CCCCC4)cc3)c(-c3ccsc3)sc2c1,103.4*,nt,32.4,-0.9,-3.4,6.4
COc1cc(C(=O)OC2CC3CCC2(C)C3(C)C)ccc1OC(C)=O (stereo not drawn),81.3*,9.5,1.7,-2.8,1.5,nt
Cc1cccc(/C=C2/S/C(=N/N=C3\CC4CCC3(C)C4(C)C)NC2=O)c1 (stereo not drawn),-8.5,125.1*,12.4,4.5,nt,nt
COc1cccc(CN2CCN(Cc3cccc(Oc4ccccc4)c3)CC2)c1OC,30.6,-3.8,10.5,15.0,7.3,-3.7
COc1cc(-c2ccc3oc(-c4cccc(C)c4)c(C#CC4(O)CCCCC4)c3c2)cc(OC)c1OC,80.6*,nt,-9.3,11.9,-8.8,-2.9
CCCC(=O)Nc1ccc2c(c1)C(=O)N(C)[C@@H]1CC[C@H](CC(=O)NCCc3ccncc3)O[C@@H]1CO2,nt,nt,nt,nt,-1.6,-3.7
CCCCn1c(NS(=O)(=O)c2ccc(C)cc2)c(S(=O)(=O)c2ccccc2)c2nc3ccccc3nc21,107.8*,45.1,-3.0,nt,-0.7,2.2
O=C(OCc1ccccc1)c1ccc2c(c1)-c1ccccc1C2=O,11.3,55.3*,-24.0,0.6,-7.0,-20.3
CCc1nnc(NS(=O)(=O)c2ccc(NCc3cc(Cl)cc(Cl)c3O)cc2)s1,19.4,54.3*,2.2,6.8,2.0,3.1
O=C1C=C(c2ccc(Cl)c(C(F)(F)F)c2)C[C@@H](c2ccc(Cl)cc2)C1,115.6*,nt,-0.9,-1.4,0.7,7.8
CSc1ncc(Cl)c(C(=O)Nc2nnc(SC/C=C/c3ccccc3)s2)n1,36.7,34.9,nt,32.9,-24.3,1.4
CO[C@H]1CN(C)C(=O)c2cc(NC(=O)c3ccc(F)cc3)ccc2OC[C@@H](C)N(Cc2cocn2)C[C@@H]1C,nt,nt,nt,nt,-0.7,5.1
CO[C@@H]1CN(C)C(=O)c2ccc(NC(=O)c3cnccn3)cc2OC[C@@H](C)N(C)C[C@@H]1C,nt,nt,nt,nt,nt,-2.6
Cc1cc(C(=O)Nc2ccccc2C(=O)O)ccc1NC(=O)COc1cccc(C)c1C,12.2,53.6*,5.0,13.8,8.9,-2.8
